Experimental data: publication PMC12634867 (Neoplasia (New York, N.Y.), 2025)
Where two headings read alike, the source gives them in different places.

What was measured:
[1] = system: NCCIT cells; experiment: NCCIT cell confluence; type: cell-based, human; conditions: for IC50: read-out: IC50, NCCIT cells
[2] = single dose, healthy male volunteers; cited from earlier work
[3] = system: CBA/CaJ mice; experiment: multi-cycle cisplatin ototoxicity mouse model, survival and general condition; type: in vivo
[4] = system: noise-induced hearing loss (NIHL) model; conditions: cited from earlier work
[5] = system: CBA/CaJ mice; experiment: multi-cycle cisplatin ototoxicity mouse model, DPOAE; type: in vivo; conditions: any combination group
[6] = system: CBA/CaJ mice; experiment: multi-cycle cisplatin ototoxicity mouse model, hair cell counts; type: in vivo
[7] = system: FVB mice; conditions: cited from earlier work
[8] = system: cyclin D1/CDK4; conditions: read-out: in vitro IC50 against cyclin D1/CDK4; cited from earlier work
[9] = system: JKT1 cells; experiment: MTT cell viability, JKT1; type: cell-based; conditions: ∼0.02-100 μM AZD5438 together with cisplatin, 24 h MTT
[10] = system: phosphorylated Rb; conditions: cited from earlier work
[11] = cited from earlier work
[12] = system: cochlear explants; conditions: read-out: EC50 in cochlear explants; protection against cisplatin; cited from earlier work
[13] = system: cyclin B1/CDK1; conditions: read-out: in vitro IC50 against cyclin B1/CDK1; cited from earlier work
[14] = system: IMR-32, SH-SY5Y, SKN-AS, SHP-77, H115, A549, Kelly, JKT1, NCCIT; conditions: neuroblastoma, lung and testicular origins; cited from earlier work
[15] = system: mice; conditions: cited from earlier work
[16] = system: NCCIT tumor-bearing SCID mice; experiment: NCCIT xenograft mouse model; type: in vivo
Procedure, shortened: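 Male SCID mice aged 12 wk were implanted s.c. with 1 × 10⁷ NCCIT cells in 1:1 Matrigel. At mean tumor size ~100 mm³, they were randomized into four groups (n = 10). […] Oral test compound or vehicle (10% DMSO/5% Tween-80/40% PEG-300/45% saline) was given b.i.d. on days 1–3. Cycles lasted 7 days, three in all. Caliper volumes normalized to baseline; two-way ANOVA with Tukey.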

[17] = clinical phase I tolerability, cancer patients; type: in vivo, human
[18] = cited from earlier work; remark: listed apart in the source
[19] = system: cyclin A/CDK2; conditions: read-out: in vitro IC50 against cyclin A/CDK2; cited from earlier work
[20] = system: cyclin E/CDK2; conditions: read-out: in vitro IC50 against cyclin E/CDK2; cited from earlier work
[21] = plasma pharmacokinetics of single oral AZD5438 dosing in mice; type: in vivo; conditions: CBA, mouse, 37.5 mg/kg
[22] = system: CBA/CaJ mice; experiment: multi-cycle cisplatin ototoxicity mouse model, ABR; type: in vivo
[23] = system: SEM-1 cells; experiment: MTT cell viability, SEM-1; type: cell-based; conditions: ∼0.02-100 μM AZD5438 together with cisplatin, 24 h MTT
[24] = system: CBA/CaJ model; conditions: CBA/CaJ model and retrospective human study; cited from earlier work

## Cc1ncc(-c2ccnc(Nc3ccc(S(C)(=O)=O)cc3)n2)n1C(C)C [AZD5438]
[1]; Homo sapiens, NCCIT, 40 h
  IC50: 1380 nM
[1]; cisplatin 5 μM + AZD5438 3 μM, 40 h
  cell death of combination vs either drug alone: significantly higher cell death
[2]
  maximum tolerated dose (MTD): 80 mg
[3]; co-treated animals (Fig. 2, Fig. 3)
  adverse effects based on body weight or behavior: no significant adverse effects
[3]; multi-cycle cisplatin + AZD5438 b.i.d.
  mortality during the entire experiments: Only a few mice mostly in the cisplatin + 37.5 mg/kg AZD5438 group died
[4]; AZD5438 and dabrafenib, preservation at 8, 16 and 32 kHz
  protection in NIHL model, co-treatment with dabrafenib: enhanced protection
[4]; oral 75 mg/kg
  auditory thresholds in NIHL model: improved auditory thresholds at 8 and 16 kHz
[5]
  DPOAE amplitudes input and output analysis, protection vs cisplatin only: no significant protection
  DPOAE thresholds and amplitudes, protection vs cisplatin only: no significant protection
[6]; AZD5438 co-treated groups, 32 kHz region
  reduction of cisplatin-induced outer hair cell loss: did not significantly reduce cisplatin-induced outer hair cell loss
[6]; all groups
  inner hair cell loss: none of the groups caused any inner hair cell loss
[7]; oral 75 mg/kg once daily for three days
  protection against CIHL: significantly protected against CIHL at 32 kHz
[7]; transtympanic 50 µM, one hour before and 24 h after cisplatin
  cisplatin-induced hearing loss (ABR thresholds at 32 kHz): significantly attenuated cisplatin-induced hearing loss
[8]
  IC50: 450 nM
[9]
  interference with cisplatin tumor cell loss, JKT1: no substantial interferences
[10]
  time after administration within which phosphorylated Rb was modulated: 1 to 3 h
[11]; cancer patient cohort, QID one day weekly
  well tolerated dose: ≤ 90 mg
[11]; cancer patients, four times (QID) for one day per week
  non-tolerated dose (NTD): > 90 mg
[11]; cancer patients, four times daily for at least 14 and 28 consecutive days
  non-tolerated dose (NTD): 40 mg
[11]; continuous dosing, 40 mg QID, cancer patients
  adverse events: gastrointestinal in origin, including profound anorexia and fatigue in some patients, accompanied by nausea and vomiting
[12]
  EC50: 5 nM
[13]
  IC50: 16 nM
[14]
  interference with cisplatin's tumor killing in nine cancer cell lines: does not interfere
[15]
  cisplatin-induced nephrotoxicity: protected against cisplatin-induced nephrotoxicity
[16]; 9.4 mg/kg b.i.d. oral + cisplatin 3 mg/kg
  tumor volume, cisplatin + AZD5438 vs cisplatin only: no significant differences
[16]; AZD5438 only, 9.4 mg/kg b.i.d. oral, vs vehicle
  tumor volume: increased at similar rates
[16]; cisplatin + AZD5438 vs cisplatin only
  body weight: trend of body weight loss more than the cisplatin only group, although insignificantly
[16]; combination group and AZD5438 only group, 9.4 mg/kg b.i.d.
  survival: several deaths occurred
[17]; cancer patients, four times daily (QID), conjectured from NTDs
  estimated MTD: 20 to 90 mg
[17]; extrapolated from tolerated Cmax
  human equivalent (tolerated) mouse dose: ≤ 9.4 mg/kg
[17]; human, plasma, oral
  Cmax: < 300 ng/mL
[18]; oral, animal and human studies
  dose-dependent linear Cmax values: 5 to 1,000 ng/mL
[18]; plasma, single oral dose
  Tmax: 30 to 180 min
[19]
  IC50: 45 nM
[20]
  IC50: 6 nM
[21]
  Cmax: 1470 ± 916 ng/mL
  concentration at 2 h: 621 ± 305 ng/mL
  concentration at 3 h: 510 ± 135 ng/mL
[22]; any combination group
  ABR wave 1 amplitudes, protection vs cisplatin only: no significant protection
[22]; combination groups, all levels at 8 and 16 kHz
  ABR wave 1 latency, improvement vs cisplatin only: did not reveal significant improvements
[23]
  interference with cisplatin tumor cell loss, SEM-1: no substantial interferences

## CC(C)c1c(C(=O)Nc2ccccc2)c(-c2ccccc2)c(-c2ccc(F)cc2)n1CC[C@@H](O)C[C@@H](O)CC(=O)O [atorvastatin]
[24]
  auditory protection: 5–8 dB

## N.N.[Cl][Pt][Cl] [cisplatin, cis-diamminedichloroplatinum (II)]
[1]; single agent, confluency over 40 h
  IC50: 9000 nM
[7]; single IP cisplatin 30 mg/kg, 8, 16 and 32 kHz
  auditory threshold elevations: 5–20 dB
[16]; cisplatin only, 3 mg/kg, two days per week
  tumor volume: completely obliterated the tumor volumes
